Compound activity: PubChem BioAssay, several laboratories
Many of the other results were omitted from the sample, so hits are more common in it than they were.
Fibroblast inh: antiproliferative effect on LL 47 fibroblasts – human, LL 47 cells, CellTiter-Glo luminescence, primary screen. LL 47 human lung fibroblast viability, ATP luminescence; hits give low values. viability, % at 10 µM. actives 1.1% (n = 85,000);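 active = viability at or below 50% in the single dose screen; inactive = viability above 50%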;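 also: compound exposure lasted 72 h before the ATP readout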
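Assay system: human lung fibroblast line LL 47, low passage. Input: 1,150 fibroblasts seeded per well. Times: overnight cell rest, 72 h compound treatment at 37 °C. Evaluation: % viability of median cell-only signal. Technique: luminescent ATP detection, CellTiter-Glo. Control set: cell-only wells, no compound.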
H69AR inhibit: proliferation blockers of H69AR lung cancer cells, primary screen, cell-based, human, 86K library; H69AR lung tumor viability, ATP luminescence, 72 h; hits give low values; viability, % at 10 µM; actives 6% (n = 85,000); AID 598, 2007;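 active = viability at or below 40%; inactive = viability above 40%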;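 also: multidrug resistant small cell line overexpressing MRP-1 efflux transporter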
HCT116 bCat-KO: primary screen for growth suppressors in beta-catenin knockout HCT116 cells (colon tumor, human); viability, % at 10 µM; actives 1.5% (n = 140,000); AID 818, 2007; HCT116 beta-catenin knockout viability, CellTiter-Glo, 60 h; hits give low values;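 active = viability at or under a set limit, the compound median less 4 SD, cut at about 6% in these data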
HUVEC prolif 384: inhibitors of HUVEC proliferation, primary screen, cell-based, 384-well | AID 648, 2007 | viability, % at 10 µM (by protocol) | CellTiter-Glo luminescence, 72 h; hits give low values | actives 1.1% (n = 86,000);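 active = viability at or below 30%; inactive = viability above 30%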
PTEN del growth: growth suppression of PTEN-null HCT116, primary screen, cell-based, CellTiter-Glo. viability, % at 10 µM. HCT116 PTEN-null viability, 60 h; hits give low values. actives 1.2% (n = 140,000). AID 827, 2007;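 active = viability at or below a set limit, 4 SD under the median of all tested compounds, cut at about 3.7% in these data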;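 also: PTEN knockout HCT116 line with beta catenin targeted HCT116 as companion control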
Pyk2 oligo antag: antagonists of Pyk2 self-association, primary screen, Q293 cells, FERM NanoBiT luminescence, HTS | actives 0.83% (n = 99,000) | hits give low values | z-score (the deposit names both 25 µM and 10 µM);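 active = Z-score of -3 or lower, scaled per plate to the spread of control and sample wells; inactive = z-score above -3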;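 also: negative z-score means lost luminescence so less FERM oligomerization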
Target sequence (Q14289 whole entry, looked up): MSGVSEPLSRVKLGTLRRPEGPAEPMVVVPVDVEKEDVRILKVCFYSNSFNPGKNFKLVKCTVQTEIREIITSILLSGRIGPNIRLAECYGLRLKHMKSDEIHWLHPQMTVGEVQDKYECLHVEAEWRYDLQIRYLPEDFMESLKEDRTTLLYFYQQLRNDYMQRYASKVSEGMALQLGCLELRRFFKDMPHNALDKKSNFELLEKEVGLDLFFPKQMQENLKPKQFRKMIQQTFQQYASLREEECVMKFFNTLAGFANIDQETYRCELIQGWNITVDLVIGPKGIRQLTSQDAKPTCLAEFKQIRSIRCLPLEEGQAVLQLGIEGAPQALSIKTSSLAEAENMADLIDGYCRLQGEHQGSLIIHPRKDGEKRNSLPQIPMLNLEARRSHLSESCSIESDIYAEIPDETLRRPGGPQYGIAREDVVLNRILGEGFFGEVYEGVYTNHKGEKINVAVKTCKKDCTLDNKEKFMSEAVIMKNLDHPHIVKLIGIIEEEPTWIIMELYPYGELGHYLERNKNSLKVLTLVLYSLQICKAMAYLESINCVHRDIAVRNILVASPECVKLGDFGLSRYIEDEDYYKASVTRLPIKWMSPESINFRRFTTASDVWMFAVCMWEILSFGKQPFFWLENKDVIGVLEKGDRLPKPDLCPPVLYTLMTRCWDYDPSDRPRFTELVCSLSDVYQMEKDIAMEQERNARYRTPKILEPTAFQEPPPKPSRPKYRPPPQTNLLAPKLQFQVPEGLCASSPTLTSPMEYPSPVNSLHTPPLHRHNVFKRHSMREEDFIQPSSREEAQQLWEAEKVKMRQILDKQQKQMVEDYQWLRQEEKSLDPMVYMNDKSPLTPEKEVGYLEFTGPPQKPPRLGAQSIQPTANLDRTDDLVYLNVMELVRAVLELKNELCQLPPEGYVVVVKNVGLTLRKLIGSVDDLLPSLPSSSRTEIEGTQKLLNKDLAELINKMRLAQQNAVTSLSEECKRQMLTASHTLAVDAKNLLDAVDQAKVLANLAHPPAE
Of the large screens only hits and unclear results are named; the others gave an inactive call.

N#C/C(=C\c1ccc(Cl)cc1)c1nc2ccccc2o1	none (no result: Fibroblast inh, H69AR inhibit, HUVEC prolif 384, Pyk2 oligo antag)
CCCCSC(=S)N(C)C1CCS(=O)(=O)C1 (configuration not stated)	none (no result: Fibroblast inh, H69AR inhibit, HUVEC prolif 384)
CCOC(=O)c1[nH]c(C)c(C(=O)Nc2cccc(Cl)c2C)c1C	H69AR inhibit 15.3
C#CCSc1nccc(-c2nn(-c3ccc(C)cc3)ccc2=O)n1	H69AR inhibit 17
CCOc1ccccc1NC(=O)CN(c1ccc(C)cc1)S(=O)(=O)c1c(C)n[nH]c1C	none
Cc1nc(N2CCOCC2)nc(OCCN2CCOCC2)c1[N+](=O)[O-]	none (no result: Fibroblast inh, H69AR inhibit, HUVEC prolif 384, Pyk2 oligo antag)
COc1ccccc1-c1c(C)nn2c(N3CCCCCC3)cc(C)nc12	HCT116 bCat-KO 2.6, PTEN del growth 3.2 (no result: Fibroblast inh, H69AR inhibit, HUVEC prolif 384, Pyk2 oligo antag)
CCCc1nc2ccccc2c(C(=O)OCC(=O)Nc2ccc(S(=O)(=O)N3CCOCC3)cc2)c1CC	H69AR inhibit 5.8, Pyk2 oligo antag -4.55
COc1ccc(NC(=O)c2oc3ccccc3c2NC(=O)COc2ccccc2OC)c(OC)c1	H69AR inhibit 19, HUVEC prolif 384 7.2
Cc1ccc(-n2sc3ccccc3c2=O)cc1S(=O)(=O)N1CCCCC1	Fibroblast inh 49, H69AR inhibit 1.5 (no result: Pyk2 oligo antag)
C=CCSc1nc(=O)n2cccc(C)c2n1	none (no result: Fibroblast inh, H69AR inhibit, HUVEC prolif 384)
O=c1[nH]c(N2CCN(c3ccccc3)CC2)nc2c1CCC2	none
CC(=O)N1CCC(N(CCN2CCOCC2)C(=S)Nc2c(C)cccc2C)CC1	none (no result: Fibroblast inh, H69AR inhibit, HUVEC prolif 384, Pyk2 oligo antag)
COc1ccc(-n2nc(C(=O)NCC(=O)NCc3ccco3)c3ccccc3c2=O)cc1	none
Cc1ccc(C(=O)c2cc3ccccc3o2)cc1	none
O=c1c2ccccc2sn1-c1ccc(S(=O)(=O)N2CCCC2)cc1	none (no result: Fibroblast inh, H69AR inhibit, HUVEC prolif 384)
Cc1cc(C)c(NC(=O)C2CCCN2CCOC(=O)c2ccccc2)c(C)c1 (configuration not stated)	none (no result: Fibroblast inh, H69AR inhibit, HUVEC prolif 384, Pyk2 oligo antag)
Cc1ccc(C(O)(c2ccccc2)c2ccccc2C(C)N(C)C)c(C)c1 (configuration not stated)	HCT116 bCat-KO 3.5, PTEN del growth 1.8 (no result: Fibroblast inh, H69AR inhibit, HUVEC prolif 384)
COc1ccc(Nc2nc(NCc3ccco3)nc(N/N=C/c3ccc(O)cc3)n2)cc1	none (no result: Fibroblast inh, H69AR inhibit, HUVEC prolif 384)
CC(C)(C)OC(=O)N1CC=C2C(C#N)=C(N)C(C#N)(C#N)[C@H](c3cccnc3)[C@H]2C1	none (no result: Fibroblast inh, H69AR inhibit, HUVEC prolif 384)
Cn1c(C(=O)NCCCN2CCN(c3ccccc3F)CC2)cc2c(=O)n(C)c3ccccc3c21	Fibroblast inh 43, H69AR inhibit 28, HCT116 bCat-KO 1.7 (no result: Pyk2 oligo antag)
CC1CC=C2C(C#N)=C(N)C(C#N)(C#N)C(c3cccs3)C2C1 (configuration not stated)	H69AR inhibit 32
CCOc1ccc(Nc2ncnc3c2cnn3Cc2ccccc2)cc1	Pyk2 oligo antag -3.1
Cc1cccnc1Nc1nc(-c2ccc(O)c(O)c2)cs1	H69AR inhibit 27.6
CNC(=O)c1nn(-c2ccc(C)cc2)ccc1=O	none (no result: Fibroblast inh, H69AR inhibit, HUVEC prolif 384)
CSc1cccc(NC(=O)C2CCN(C(=O)c3ccccc3C)CC2)c1	none (no result: Fibroblast inh, H69AR inhibit, HUVEC prolif 384)
CC(/C=N\NC(=O)c1ccc(C)nc1)=C\c1ccccc1	none (no result: Fibroblast inh, H69AR inhibit, HUVEC prolif 384, Pyk2 oligo antag)
N#Cc1ccccc1NC(=O)c1ccccc1OCC(=O)Nc1ccc2c(c1)oc1ccccc12	H69AR inhibit 3.9 (no result: HCT116 bCat-KO, PTEN del growth)
COc1ccc(CCC(=O)Nc2ccc(-c3noc(-c4ccc(OC)c(OC)c4)n3)cc2)cc1	none
COc1ccc(CC(=S)N2CCOCC2)cc1	none (no result: Fibroblast inh, H69AR inhibit, HUVEC prolif 384)
CCOC(=O)c1c(NC(=O)C2c3ccccc3Oc3ccccc32)sc(C(=O)N(CC)CC)c1C	none (no result: Fibroblast inh, H69AR inhibit, HUVEC prolif 384)
Cc1ccc(O)c(/C=N/NC(=O)C2=NNC(c3ccccc3)(c3ccccc3)C2)c1	Fibroblast inh 11.7, H69AR inhibit 36.8, HUVEC prolif 384 4.0 (no result: Pyk2 oligo antag)
CCc1nc(NCc2ccccn2)c2oc3ccccc3c2n1	Pyk2 oligo antag -3
Cc1cc(N2CCN(c3ccc([N+](=O)[O-])c4cccnc34)CC2)c2ccccc2n1	HCT116 bCat-KO 3.5 (no result: Fibroblast inh, H69AR inhibit, HUVEC prolif 384, Pyk2 oligo antag)
Cc1c(CCO)sc[n+]1CC(=O)OCCC12CC3CC(CC(C3)C1)C2	none (no result: Fibroblast inh, H69AR inhibit, HUVEC prolif 384, Pyk2 oligo antag)
CCOC(=O)N1CCN(S(=O)(=O)c2ccc(C(=O)Nc3nc4c(s3)CC(C)CC4)cc2)CC1 (configuration not stated)	Fibroblast inh 7.7, H69AR inhibit 7.5, HCT116 bCat-KO 1.5, HUVEC prolif 384 16.6, PTEN del growth 1.2
CC(C)C(c1nnnn1C1CCCC1)N1CCN(C(=O)c2ccco2)CC1 (configuration not stated)	none
C=C(C)CSc1nc2ccccc2[nH]1	none (no result: Fibroblast inh, H69AR inhibit, HUVEC prolif 384, Pyk2 oligo antag)
CCOc1ccccc1NC(=O)Cn1nnc(-c2ccc(OCC)c(OCC)c2)n1	H69AR inhibit 3.5, HCT116 bCat-KO 2.0, PTEN del growth 2.8
COC(=O)C/C=C/[C@@H](C)[C@@H](/C=N/OCC[C@@H]1C=C[C@H](OC(C)=O)[C@@H](COC(C)=O)O1)NS(=O)(=O)c1ccc(C)cc1	none (no result: Fibroblast inh, H69AR inhibit, HUVEC prolif 384, Pyk2 oligo antag)
C=C(CC)C(=O)c1ccc(OCC(=O)O)c(Cl)c1Cl	H69AR inhibit 12 (no result: Pyk2 oligo antag)
